Data on three molecules can be found in ChEMBL document CHEMBL4024768, “Discovery and Optimization of Thiazolidinyl and Pyrrolidinyl Derivatives as Inhaled PDE4 Inhibitors for Respiratory Diseases” (J Med Chem, 2017).

One data set in a line: Apparent permeability across basolateral to apical side in human Caco2 cells at 10 uM after 2 hrs by LC-MS/MS analysis. It is filed as ADME, cell-based. As to conditions: Caco-2.
For the molecule `COc1ccc(S(=O)(=O)N2CCS[C@H]2C(=O)O[C@@H](Cc2c(Cl)c[n+]([O-])cc2Cl)c2ccc(OC(F)F)c(OCC3CC3)c2)cc1C(=O)N(C)C` (relative stereo), the apparent permeability from basolateral to apical (Papp B→A) at 2 h, 10 µM turned out to be 7.67 ×10⁻⁶ cm/s.
Still for that read-out and setting: as for `COc1ccc(S(=O)(=O)N2CCC[C@H]2C(=O)O[C@@H](Cc2c(Cl)c[n+]([O-])cc2Cl)c2ccc(OC(F)F)c(OCC3CC3)c2)cc1C(=O)N(C)C` (relative stereo), the figure is 12.5 ×10⁻⁶ cm/s.
With `COc1ccc(S(=O)(=O)N2CCCC[C@H]2C(=O)O[C@@H](Cc2c(Cl)c[n+]([O-])cc2Cl)c2ccc(OC(F)F)c(OCC3CC3)c2)cc1C(=O)N(C)C` (relative stereo), the Papp B→A at 2 h, 10 µM was determined as 68.4 ×10⁻⁶ cm/s.

The next data set in a line: Protein binding in human plasma at 5 uM after 5 hrs by LC-MS/MS analysis. It is filed as ADME, cell-free. As to conditions: read-out: PPB (converted).
As for `COc1ccc(S(=O)(=O)N2CCS[C@H]2C(=O)O[C@@H](Cc2c(Cl)c[n+]([O-])cc2Cl)c2ccc(OC(F)F)c(OCC3CC3)c2)cc1C(=O)N(C)C` (relative stereo), the fraction unbound at 5 h, 5 µM was 0.0017.
Turning to `COc1ccc(S(=O)(=O)N2CCC[C@H]2C(=O)O[C@@H](Cc2c(Cl)c[n+]([O-])cc2Cl)c2ccc(OC(F)F)c(OCC3CC3)c2)cc1C(=O)N(C)C` (relative stereo), the fraction unbound at 5 h, 5 µM is 0.0032.
Same read-out and setting: the result for `COc1ccc(S(=O)(=O)N2CCCC[C@H]2C(=O)O[C@@H](Cc2c(Cl)c[n+]([O-])cc2Cl)c2ccc(OC(F)F)c(OCC3CC3)c2)cc1C(=O)N(C)C` (relative stereo) reads 0.0023.

Another data set is described as follows: Intrinsic clearance in human liver microsomes at 1 uM measured after 60 mins in presence NADPH by LC-MS/MS analysis. The format is ADME, microsome. As to conditions: read-out: CLH. The essentials: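 Compound at 1 μM with human liver microsomes (0.8 mg protein/mL) in Dulbecco's buffer pH 7.4, 1 mM NADPH, 37 °C, in duplicate. Sampled at 0, 5, 10, 20, 30 and 60 min, quenched with ice-cold acetonitrile, and unchanged compound measured by LC−MS/MS. No-NADPH controls; midazolam (1 μM) as phase I control.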
A general note: Microsomes from liver hold many membrane-bound enzymes, among them those of drug oxidation.
Regarding `COc1ccc(S(=O)(=O)N2CCS[C@H]2C(=O)O[C@@H](Cc2c(Cl)c[n+]([O-])cc2Cl)c2ccc(OC(F)F)c(OCC3CC3)c2)cc1C(=O)N(C)C` (relative stereo), the microsomal CLint at 1 µM is 360 µL/min/mg.
On to `COc1ccc(S(=O)(=O)N2CCC[C@H]2C(=O)O[C@@H](Cc2c(Cl)c[n+]([O-])cc2Cl)c2ccc(OC(F)F)c(OCC3CC3)c2)cc1C(=O)N(C)C` (relative stereo), for which the microsomal CLint at 1 µM worked out at 365 µL/min/mg.
Same read-out and setting: the result for `COc1ccc(S(=O)(=O)N2CCCC[C@H]2C(=O)O[C@@H](Cc2c(Cl)c[n+]([O-])cc2Cl)c2ccc(OC(F)F)c(OCC3CC3)c2)cc1C(=O)N(C)C` (relative stereo) reads 244 µL/min/mg.

A further data set can be described thus: Intrinsic clearance in human hepatocytes assessed per million cells at 1 uM measured after 90 mins by LC-MS/MS analysis. As to conditions: read-out: CLH. The format is ADME, cell-based, Hepatocyte. Summed up:
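Compound at 1 μM with hepatocytes (1 million cells/mL) in Leibovitz L-15 at 37 °C, in duplicate. Sampled at 0, 10, 20, 30, 60 and 90 min, quenched with ice-cold acetonitrile, centrifuged, and unchanged compound measured by LC−MS/MS. Included 7-ethoxycoumarin and 7-hydroxycoumarin activity controls and cell-free medium controls.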
Regarding `COc1ccc(S(=O)(=O)N2CCS[C@H]2C(=O)O[C@@H](Cc2c(Cl)c[n+]([O-])cc2Cl)c2ccc(OC(F)F)c(OCC3CC3)c2)cc1C(=O)N(C)C` (relative stereo), the hepatocyte CLint at 1 µM is 47.6 µL/min/1e6 cells.
The same measure, in the same setting: the result for `COc1ccc(S(=O)(=O)N2CCC[C@H]2C(=O)O[C@@H](Cc2c(Cl)c[n+]([O-])cc2Cl)c2ccc(OC(F)F)c(OCC3CC3)c2)cc1C(=O)N(C)C` (relative stereo) reads 56.7 µL/min/1e6 cells; that for `COc1ccc(S(=O)(=O)N2CCCC[C@H]2C(=O)O[C@@H](Cc2c(Cl)c[n+]([O-])cc2Cl)c2ccc(OC(F)F)c(OCC3CC3)c2)cc1C(=O)N(C)C` (relative stereo), 33.2 µL/min/1e6 cells.

A short description of a further data set: Apparent permeability across apical to basolateral side in human Caco2 cells at 10 uM after 2 hrs by LC-MS/MS analysis. It is filed as ADME, cell-based. As to conditions: Caco-2. A general note: Caco-2 monolayers are a common model of the intestinal barrier.
For `COc1ccc(S(=O)(=O)N2CCS[C@H]2C(=O)O[C@@H](Cc2c(Cl)c[n+]([O-])cc2Cl)c2ccc(OC(F)F)c(OCC3CC3)c2)cc1C(=O)N(C)C` (relative stereo), the Papp A→B at 2 h, 10 µM came to 0.23 ×10⁻⁶ cm/s.
In the case of `COc1ccc(S(=O)(=O)N2CCC[C@H]2C(=O)O[C@@H](Cc2c(Cl)c[n+]([O-])cc2Cl)c2ccc(OC(F)F)c(OCC3CC3)c2)cc1C(=O)N(C)C` (relative stereo), the Papp A→B at 2 h, 10 µM was determined as 0.5 ×10⁻⁶ cm/s.
As to `COc1ccc(S(=O)(=O)N2CCCC[C@H]2C(=O)O[C@@H](Cc2c(Cl)c[n+]([O-])cc2Cl)c2ccc(OC(F)F)c(OCC3CC3)c2)cc1C(=O)N(C)C` (relative stereo), the Papp A→B at 2 h, 10 µM was 13.2 ×10⁻⁶ cm/s.

Another data set in a line: Inhibition of PDE4 in human PBMC assessed as reduction in LPS-induced TNFalpha release after 18 hrs by quantitative ELISA.
Conditions: not given
Background: In an ELISA, binding on a coated surface is turned into a signal by an enzyme label.
As for `COc1ccc(S(=O)(=O)N2CCS[C@H]2C(=O)O[C@@H](Cc2c(Cl)c[n+]([O-])cc2Cl)c2ccc(OC(F)F)c(OCC3CC3)c2)cc1C(=O)N(C)C` (relative stereo), the IC50 was determined as 0.022 nM.
The same measure, in the same setting: the result for `COc1ccc(S(=O)(=O)N2CCC[C@H]2C(=O)O[C@@H](Cc2c(Cl)c[n+]([O-])cc2Cl)c2ccc(OC(F)F)c(OCC3CC3)c2)cc1C(=O)N(C)C` (relative stereo) reads 0.042 nM; that for `COc1ccc(S(=O)(=O)N2CCCC[C@H]2C(=O)O[C@@H](Cc2c(Cl)c[n+]([O-])cc2Cl)c2ccc(OC(F)F)c(OCC3CC3)c2)cc1C(=O)N(C)C` (relative stereo), 0.015 nM.

The nature of a further data set: Metabolic stability in human plasma assessed as compound remaining at 1 uM measured after 60 mins in presence of NADPH by LC-MS/MS analysis. It is filed as ADME, cell-free. As to conditions: read-out: Stability.
For `COc1ccc(S(=O)(=O)N2CCS[C@H]2C(=O)O[C@@H](Cc2c(Cl)c[n+]([O-])cc2Cl)c2ccc(OC(F)F)c(OCC3CC3)c2)cc1C(=O)N(C)C` (relative stereo), the remaining at 1 h, 1 µM came out at 98.8%.
Still for that read-out and setting: the result for `COc1ccc(S(=O)(=O)N2CCC[C@H]2C(=O)O[C@@H](Cc2c(Cl)c[n+]([O-])cc2Cl)c2ccc(OC(F)F)c(OCC3CC3)c2)cc1C(=O)N(C)C` (relative stereo) reads 101%.
As to `COc1ccc(S(=O)(=O)N2CCCC[C@H]2C(=O)O[C@@H](Cc2c(Cl)c[n+]([O-])cc2Cl)c2ccc(OC(F)F)c(OCC3CC3)c2)cc1C(=O)N(C)C` (relative stereo), the remaining at 1 h, 1 µM was found to be 88.2%.

A further data set is described as follows: Metabolic stability in human lung S9 fraction assessed as compound remaining at 1 uM measured after 60 mins in presence of NADPH by LC-MS/MS analysis. The format is ADME. As to conditions: read-out: Stability.
`COc1ccc(S(=O)(=O)N2CCS[C@H]2C(=O)O[C@@H](Cc2c(Cl)c[n+]([O-])cc2Cl)c2ccc(OC(F)F)c(OCC3CC3)c2)cc1C(=O)N(C)C` (relative stereo): the remaining at 1 h, 1 µM turned out to be 71.2%.
As for `COc1ccc(S(=O)(=O)N2CCC[C@H]2C(=O)O[C@@H](Cc2c(Cl)c[n+]([O-])cc2Cl)c2ccc(OC(F)F)c(OCC3CC3)c2)cc1C(=O)N(C)C` (relative stereo), the remaining at 1 h, 1 µM was 71.6%.
Same read-out and setting: the result for `COc1ccc(S(=O)(=O)N2CCCC[C@H]2C(=O)O[C@@H](Cc2c(Cl)c[n+]([O-])cc2Cl)c2ccc(OC(F)F)c(OCC3CC3)c2)cc1C(=O)N(C)C` (relative stereo) reads 59.7%.

The nature of a further data set: Inhibition of PDE4 in human U937 cell lysates assessed as residual cAMP after 2.5 mins by LANCE assay.
Conditions: not given
`COc1ccc(S(=O)(=O)N2CCS[C@H]2C(=O)O[C@@H](Cc2c(Cl)c[n+]([O-])cc2Cl)c2ccc(OC(F)F)c(OCC3CC3)c2)cc1C(=O)N(C)C` (relative stereo): the IC50 was 0.026 nM.
On to `COc1ccc(S(=O)(=O)N2CCC[C@H]2C(=O)O[C@@H](Cc2c(Cl)c[n+]([O-])cc2Cl)c2ccc(OC(F)F)c(OCC3CC3)c2)cc1C(=O)N(C)C` (relative stereo), for which the 50% inhibitory concentration (IC50) came out at 0.0351 nM.
For the molecule `COc1ccc(S(=O)(=O)N2CCCC[C@H]2C(=O)O[C@@H](Cc2c(Cl)c[n+]([O-])cc2Cl)c2ccc(OC(F)F)c(OCC3CC3)c2)cc1C(=O)N(C)C` (relative stereo), the IC50 was 0.031 nM.

The term Papp B→A denotes the apparent permeability from the basolateral to the apical side of a cell layer. As usually defined, the Papp A→B is how fast a substance crosses the layer from the apical side. The term IC50 denotes the midpoint of a concentration-inhibition curve.
